The values that follow come from ChEMBL document CHEMBL2311366, “MMP inhibition by barbiturate homodimers” (Bioorg Med Chem Lett, 2013).

Structures are written as SMILES. Activity calls are given as the source filed them. No cut-off for these calls is given here.

One data set has as its target Neutrophil collagenase (Homo sapiens, UniProt P22894). In words: Inhibition of human recombinant MMP-8 after 45 mins by fluorogenic assay. The gist of the method:
(§1)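 Human recombinant enzymes in a fluorogenic activity assay. Test concentrations 0.01–10,000 nM, 45 min incubation. IC50 reported as mean SEM of at least three independent experiments.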

Data set [1] addresses T1, Interstitial collagenase (Homo sapiens) (UniProt P03956).
T1 sequence (whole entry): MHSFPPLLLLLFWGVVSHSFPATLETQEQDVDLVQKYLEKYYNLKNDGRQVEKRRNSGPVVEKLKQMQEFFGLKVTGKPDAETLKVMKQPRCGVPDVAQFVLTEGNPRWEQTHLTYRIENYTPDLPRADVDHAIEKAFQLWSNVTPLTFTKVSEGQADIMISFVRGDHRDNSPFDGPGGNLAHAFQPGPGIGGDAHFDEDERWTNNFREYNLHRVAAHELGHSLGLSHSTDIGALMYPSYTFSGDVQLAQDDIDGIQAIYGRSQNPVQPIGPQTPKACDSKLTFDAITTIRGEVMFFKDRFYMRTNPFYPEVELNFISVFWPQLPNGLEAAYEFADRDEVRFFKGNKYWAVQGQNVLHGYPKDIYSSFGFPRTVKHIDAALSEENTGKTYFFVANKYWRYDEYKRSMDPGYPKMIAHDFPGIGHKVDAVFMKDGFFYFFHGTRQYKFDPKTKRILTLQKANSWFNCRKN
In words: Inhibition of human recombinant MMP-1 at 10 uM after 45 mins by fluorogenic assay.

The next data set concerns the target Collagenase 3 (Homo sapiens, UniProt P45452). The data set is described as follows: Inhibition of human recombinant MMP-13 after 45 mins by fluorogenic assay. The gist of the method: as §1
A short description of data set [2]: Metabolic stability in human duodenal fluid assessed as compound remaining at 6 hrs. The data set is classed as ADME. Conditions: read-out: Stability. In outline:
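Incubation at 37 °C in simulated human duodenal fluid. Remaining compound was measured by RP HPLC as a function of time.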

Neutrophil collagenase, sequence (P22894 whole entry): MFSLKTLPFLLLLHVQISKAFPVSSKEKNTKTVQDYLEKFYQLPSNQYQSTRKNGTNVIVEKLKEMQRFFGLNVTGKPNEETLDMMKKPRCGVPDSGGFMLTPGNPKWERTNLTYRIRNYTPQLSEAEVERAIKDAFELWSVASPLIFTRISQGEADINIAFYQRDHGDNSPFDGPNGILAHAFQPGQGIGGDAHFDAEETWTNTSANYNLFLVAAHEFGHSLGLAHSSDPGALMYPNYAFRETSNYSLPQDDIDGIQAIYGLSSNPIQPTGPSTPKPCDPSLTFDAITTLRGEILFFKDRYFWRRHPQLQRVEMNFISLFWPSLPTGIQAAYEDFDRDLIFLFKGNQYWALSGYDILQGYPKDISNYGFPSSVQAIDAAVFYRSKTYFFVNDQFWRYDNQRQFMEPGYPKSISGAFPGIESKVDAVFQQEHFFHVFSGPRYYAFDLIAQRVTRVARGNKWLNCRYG

With `O=C1NC(=O)C(c2ccc(Oc3ccccc3)cc2)(N2CCCN(C(=O)CCCCCC(=O)N3CCCN(C4(c5ccc(Oc6ccccc6)cc5)C(=O)NC(=O)NC4=O)CC3)CC2)C(=O)N1`, the results for the half-inhibitory concentration (IC50) on Neutrophil collagenase and at Collagenase 3 were 117 nM and 648 nM, respectively. The inhibition result in data set [1] was “inactive”.
The like results for `O=C1NC(=O)C(c2ccc(Oc3ccccc3)cc2)(N2CCCN(C(=O)CCCCCCCCCCCCCCC(=O)N3CCCN(C4(c5ccc(Oc6ccccc6)cc5)C(=O)NC(=O)NC4=O)CC3)CC2)C(=O)N1` were, in that order, 282 nM, 134 nM and “inactive”.
Take `CCCC(=O)N1CCCN(C2(c3ccc(Oc4ccccc4)cc3)C(=O)NC(=O)NC2=O)CC1`: the inhibition result in data set [1] is “inactive”.
In the case of `O=C1NC(=O)C(c2ccc(Oc3ccccc3)cc2)(N2CCCN(C(=O)CCCCCCCCCCCCC(=O)N3CCCN(C4(c5ccc(Oc6ccccc6)cc5)C(=O)NC(=O)NC4=O)CC3)CC2)C(=O)N1`, the results for the half-inhibitory concentration (IC50) at Neutrophil collagenase and at Collagenase 3 were 217 nM and 70 nM, respectively. In addition, in data set [1], the inhibition entry is “inactive”.
The like results for `O=C1NC(=O)C(c2ccc(Oc3ccccc3)cc2)(N2CCCN(C(=O)CCCCCCCCCCC(=O)N3CCCN(C4(c5ccc(Oc6ccccc6)cc5)C(=O)NC(=O)NC4=O)CC3)CC2)C(=O)N1` were, in that order, 125 nM, 104 nM and “inactive”.
The like results for `O=C1NC(=O)C(c2ccc(Oc3ccccc3)cc2)(N2CCCN(C(=O)c3ccc(C(=O)N4CCCN(C5(c6ccc(Oc7ccccc7)cc6)C(=O)NC(=O)NC5=O)CC4)cc3)CC2)C(=O)N1` were, in that order, 46 nM, 23 nM and “inactive”.
For the compound `O=C1NC(=O)C(c2ccc(Oc3ccccc3)cc2)(N2CCCN(C(=O)CCCC(=O)N3CCCN(C4(c5ccc(Oc6ccccc6)cc5)C(=O)NC(=O)NC4=O)CC3)CC2)C(=O)N1`, the IC50 on Neutrophil collagenase was determined as 85 nM; on Collagenase 3, 164 nM. For the same compound, the inhibition result in data set [1] is “inactive”. Further, the remaining at 6 h in data set [2] is over 50%.
As to `O=C1NC(=O)C(c2ccc(Oc3ccccc3)cc2)(N2CCCN(C(=O)CCCCCCC(=O)N3CCCN(C4(c5ccc(Oc6ccccc6)cc5)C(=O)NC(=O)NC4=O)CC3)CC2)C(=O)N1`, the IC50 on Neutrophil collagenase is 88 nM; at Collagenase 3 it was 155 nM. Besides, the inhibition result in data set [1] is “inactive”.
The like results for `O=C1NC(=O)C(c2ccc(Oc3ccccc3)cc2)(N2CCCN(C(=O)CCCCCCCC(=O)N3CCCN(C4(c5ccc(Oc6ccccc6)cc5)C(=O)NC(=O)NC4=O)CC3)CC2)C(=O)N1` were, in that order, 98 nM, 44 nM and “inactive”.
Take `O=C1NC(=O)C(c2ccc(Oc3ccccc3)cc2)(N2CCCN(C(=O)CCCCCCCCCCCCCCCCCCCCC(=O)N3CCCN(C4(c5ccc(Oc6ccccc6)cc5)C(=O)NC(=O)NC4=O)CC3)CC2)C(=O)N1`: the results for the IC50 on Neutrophil collagenase and at Collagenase 3 were 162 nM and 225 nM, respectively. Moreover, the inhibition result in data set [1] was “inactive”.
For `O=C1NC(=O)C(c2ccc(Oc3ccccc3)cc2)(N2CCCN(C(=O)CCC(=O)N3CCCN(C4(c5ccc(Oc6ccccc6)cc5)C(=O)NC(=O)NC4=O)CC3)CC2)C(=O)N1`, the IC50 turned out to be 44 nM at Neutrophil collagenase and 11 nM on Collagenase 3. Besides, the inhibition entry in data set [1] is “inactive”.
The like results for `O=C1NC(=O)C(c2ccc(Oc3ccccc3)cc2)(N2CCCN(C(=O)CCCCC(=O)N3CCCN(C4(c5ccc(Oc6ccccc6)cc5)C(=O)NC(=O)NC4=O)CC3)CC2)C(=O)N1` were, in that order, 60 nM, 23 nM and “inactive”.
For the compound `CCCCCCCCCCCCCC(=O)N1CCCN(C2(c3ccc(Oc4ccccc4)cc3)C(=O)NC(=O)NC2=O)CC1`, the inhibition result in data set [1] was “inactive”.
Consider `O=C1NC(=O)C(c2ccc(Oc3ccccc3)cc2)(N2CCCN(C(=O)CCCCCCCCC(=O)N3CCCN(C4(c5ccc(Oc6ccccc6)cc5)C(=O)NC(=O)NC4=O)CC3)CC2)C(=O)N1`, for which the IC50 on Neutrophil collagenase turned out to be 91 nM; on Collagenase 3 it was 106 nM. Moreover, the inhibition result in data set [1] is “inactive”.

By IC50 is commonly meant the concentration at which inhibition is half-maximal.
